The results in this text go back to ChEMBL document CHEMBL3877298, “Discovery of benzimidazole derivatives as modulators of mitochondrial function: A potential treatment for Alzheimer's disease” (Eur J Med Chem, 2017).

Data set [1] concerns the target Translocator protein (Mus musculus) (UniProt P50637). The experiment in a line: Inhibition of TSPO in mouse HT22 cells assessed as protection against amyloid beta (1 to 42)-induced mitochondrial membrane potential loss by measuring recovery of mitochondrial membrane potential at 5 uM preincubated for 10 mins followed by amyloid beta (1 to 42) addition measured every 1 hr for 3 hrs by JC1 staining based fluorescence assay relative to control. Particulars: HT-22. The data set is classed as cell-based. Also on record: scale not given: the % may be the effect or the level left. The method in brief: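 HT22 cells at 30,000 per well were loaded with 7.5 µM JC-1 in phenol red-free Opti-MEM for 1 h 15 min at 37 °C, then washed. Cells were treated with compound (5 µM) and Aβ1-42 (5 µM); vehicle wells received DMSO. Green (485/535) and red (560/595) fluorescence were read hourly for 3 h. Recovery was normalised between Aβ-damaged (0%) and normal (100%) ratio.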

Data set [2] shares this target. In words: Inhibition of TSPO in mouse HT22 cells assessed as inhibition of amyloid beta (1 to 42)-induced toxicity at 5 uM after 24 hrs by MTT assay relative to control. The data set is classed as cell-based. The conditions noted are these: HT-22. The method in brief: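 HT22 cells at 5000 per well were treated with compound (5 µM), with or without Aβ1-42 (5 µM), for 24 h at 37 °C. MTT was added for 2 h, then solubilising solution (10% Triton X-100 in isopropanol with 0.1 M HCl) for 2 h more. Absorbance read at 560 nm; % inhibition normalised to vehicle, and viability taken from compound-only wells.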

For data set [3] the target is unchanged. In words: Inhibition of TSPO in mouse HT22 cells assessed as protection against amyloid beta (1 to 42)-induced mitochondrial membrane potential loss by measuring recovery of ATP production at 5 uM preincubated for 10 mins followed by amyloid beta (1 to 42) addition measured after 7 hrs by luciferase reporter gene assay relative to control. The format is cell-based. Further details: scale not given: the % may be the effect or the level left. Particulars: HT-22. The procedure, abridged:
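HT22 cells at 7000 per well were given compound (5 µM) for 10 min at 37 °C, then Aβ1-42 (5 µM) or DMSO vehicle, and incubated 7 h. Cells were washed, lysed in 1% Triton X-100, and protein-equalised by BCA. ATP was measured by luciferin/luciferase luminescence and normalised to vehicle.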
In general terms: A reporter such as luciferase makes a cellular process visible.

A short description of data set [4]: Cytotoxicity against mouse HT22 cells assessed as cell viability at 5 uM after 24 hrs by MTT assay relative to control. The format is toxicity, HT-22. Particulars: read-out: Activity. The procedure, abridged:
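MTT was added for 2 h, then solubilising solution (10% Triton X-100 in isopropanol with 0.1 M HCl) for 2 h more. Absorbance read at 560 nm; % inhibition normalised to vehicle, and viability taken from compound-only wells.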
Background: Formazan colour is commonly taken as a measure of viable cells.

The test system of another data set is Mus musculus. In words: Cognition enhancing effect in ICR mouse model of acute Alzheimer's disease assessed as reversal of amyloid beta (1 to 42)-induced cognitive deficit by measuring spatial working memory at 30 mg/kg, ip daily for 6 days measured on day 7 by Y maze spontaneous alteration test relative to control. The data set is classed as functional. The method in brief:
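Male ICR mice (6 weeks, 30–33 g) received Aβ1-42 500 pmol ICV in 10% DMSO/PBS. Compound in 20% cyclodextrin was given at 30 mg/kg daily for 6 days (n = 7 per group). One day later, each mouse explored a three-arm Y-maze for 8 min, and the sequence of arm entries was used to calculate % spontaneous alternation.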

Data set [5] addresses Translocator protein (Mus musculus) (UniProt P50637). The experiment in a line: Inhibition of TSPO in mouse HT22 cells assessed as inhibition of amyloid beta (1 to 42)-induced ROS generation at 5 uM after 6 hrs by DCFDA staining based fluorescence assay relative to control. The conditions noted are these: HT-22. The data set is classed as cell-based.
Another data set addresses T1, CYP1A2 (Homo sapiens, UniProt P05177).
T1 sequence (P05177 whole entry): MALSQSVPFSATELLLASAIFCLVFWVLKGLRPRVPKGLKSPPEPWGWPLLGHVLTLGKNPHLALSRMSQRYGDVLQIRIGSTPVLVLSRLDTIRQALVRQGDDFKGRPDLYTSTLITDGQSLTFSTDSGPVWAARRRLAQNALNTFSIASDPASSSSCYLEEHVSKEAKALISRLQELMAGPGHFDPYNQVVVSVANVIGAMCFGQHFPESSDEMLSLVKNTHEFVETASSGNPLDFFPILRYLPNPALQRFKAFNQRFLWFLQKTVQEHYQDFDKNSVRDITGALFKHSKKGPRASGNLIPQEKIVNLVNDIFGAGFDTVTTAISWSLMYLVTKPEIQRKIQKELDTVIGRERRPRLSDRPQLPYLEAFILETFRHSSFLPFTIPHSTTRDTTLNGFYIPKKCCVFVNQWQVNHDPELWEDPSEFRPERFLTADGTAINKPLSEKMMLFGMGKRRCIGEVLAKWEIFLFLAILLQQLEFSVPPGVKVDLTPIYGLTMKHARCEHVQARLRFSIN
The experiment in a line: Inhibition of recombinant human CYP1A2 expressed in baculosomes coexpressing rabbit NADPH-P450 reudctase assessed as residual activity at 10 uM preincubated for 5 mins followed by substrate and NADP+ addition measured after 20 mins by fluorescence assay relative to control. The format is ADME. Particulars: read-out: Activity. The procedure, abridged:
(§1)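 Vivid CYP450 kit: recombinant human CYP isozyme in Baculosomes with rabbit NADPH-P450 reductase, plus regeneration system (3.3 mM glucose-6-phosphate, 0.3 U/mL G6PDH in 100 mM potassium phosphate, pH 8.0). Mixture preincubated with sample for 5 min at 37 °C. Vivid substrate and 0.1 mM NADP+ were then added, and remaining activity read by fluorescence after 20 min.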

The target of a further data set is CYP2D6 (Homo sapiens, UniProt P10635). In words: Inhibition of recombinant human CYP2D6 expressed in baculosomes coexpressing rabbit NADPH-P450 reudctase assessed as residual activity at 10 uM preincubated for 5 mins followed by substrate and NADP+ addition measured after 20 mins by fluorescence assay relative to control. The data set is classed as ADME. Particulars: read-out: Activity. The method in brief:
as §1

The next data set addresses CYP2C9 (Homo sapiens, UniProt P11712). In words: Inhibition of recombinant human CYP2C9 expressed in baculosomes coexpressing rabbit NADPH-P450 reudctase assessed as residual activity at 10 uM preincubated for 5 mins followed by substrate and NADP+ addition measured after 20 mins by fluorescence assay relative to control. The data set is classed as ADME. Particulars: read-out: Activity. The method in brief:
as §1

The target in another data set is CYP2C19 (Homo sapiens, UniProt P33261). In words: Inhibition of recombinant human CYP2C19 expressed in baculosomes coexpressing rabbit NADPH-P450 reudctase assessed as residual activity at 10 uM preincubated for 5 mins followed by substrate and NADP+ addition measured after 20 mins by fluorescence assay relative to control. The format is ADME. Particulars: read-out: Activity. The method in brief: as §1
Chain of CYP2C19 (P33261 whole entry): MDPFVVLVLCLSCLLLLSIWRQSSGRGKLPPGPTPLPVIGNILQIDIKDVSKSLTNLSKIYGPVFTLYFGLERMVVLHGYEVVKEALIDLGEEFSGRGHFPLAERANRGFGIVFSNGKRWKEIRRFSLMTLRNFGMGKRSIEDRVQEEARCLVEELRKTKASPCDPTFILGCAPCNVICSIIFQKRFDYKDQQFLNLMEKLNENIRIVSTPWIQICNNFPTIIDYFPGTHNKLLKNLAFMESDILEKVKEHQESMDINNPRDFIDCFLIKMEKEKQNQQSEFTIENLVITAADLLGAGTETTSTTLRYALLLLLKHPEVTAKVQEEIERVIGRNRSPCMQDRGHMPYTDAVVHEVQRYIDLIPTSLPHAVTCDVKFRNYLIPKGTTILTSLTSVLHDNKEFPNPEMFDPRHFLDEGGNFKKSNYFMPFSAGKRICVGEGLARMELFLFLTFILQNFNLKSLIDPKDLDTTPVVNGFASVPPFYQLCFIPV

The target in a further data set is CYP3A4 (Homo sapiens, UniProt P08684). In words: Inhibition of recombinant human CYP3A4 expressed in baculosomes coexpressing rabbit NADPH-P450 reudctase assessed as residual activity at 10 uM preincubated for 5 mins followed by substrate and NADP+ addition measured after 20 mins by fluorescence assay relative to control. The format is ADME. Particulars: read-out: Activity. The method in brief:
as §1

A further data set deals with Translocator protein (Homo sapiens, UniProt P30536). In words: Inhibition of TSPO (unknown origin). The procedure, abridged: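 Membranes from male Sprague-Dawley rat cerebral cortex were homogenised and washed in Tris-HCl (30 mM, pH 7.4), then washed in Tris-citrate (50 mM, pH 7.1). Bound and free ligand were separated by filtration through GF/C filters and counted by scintillation. Percent displacement gave the IC50, and Ki was calculated as IC50/(1+[L]/Kd).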
Chain of Translocator protein (P30536 whole entry): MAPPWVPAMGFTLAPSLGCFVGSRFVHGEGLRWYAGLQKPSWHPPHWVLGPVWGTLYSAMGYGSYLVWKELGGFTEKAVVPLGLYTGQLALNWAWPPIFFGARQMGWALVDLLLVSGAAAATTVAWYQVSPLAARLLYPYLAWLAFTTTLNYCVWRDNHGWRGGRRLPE

The target of data set [6] is Voltage-gated inwardly rectifying potassium channel KCNH2 (Homo sapiens, UniProt Q12809). In words: Inhibition of human ERG expressed in CHOK1 cells by automated patch clamp method. The data set is classed as cell-based, CHO-K1.
Chain of Voltage-gated inwardly rectifying potassium channel KCNH2 (Q12809 whole entry): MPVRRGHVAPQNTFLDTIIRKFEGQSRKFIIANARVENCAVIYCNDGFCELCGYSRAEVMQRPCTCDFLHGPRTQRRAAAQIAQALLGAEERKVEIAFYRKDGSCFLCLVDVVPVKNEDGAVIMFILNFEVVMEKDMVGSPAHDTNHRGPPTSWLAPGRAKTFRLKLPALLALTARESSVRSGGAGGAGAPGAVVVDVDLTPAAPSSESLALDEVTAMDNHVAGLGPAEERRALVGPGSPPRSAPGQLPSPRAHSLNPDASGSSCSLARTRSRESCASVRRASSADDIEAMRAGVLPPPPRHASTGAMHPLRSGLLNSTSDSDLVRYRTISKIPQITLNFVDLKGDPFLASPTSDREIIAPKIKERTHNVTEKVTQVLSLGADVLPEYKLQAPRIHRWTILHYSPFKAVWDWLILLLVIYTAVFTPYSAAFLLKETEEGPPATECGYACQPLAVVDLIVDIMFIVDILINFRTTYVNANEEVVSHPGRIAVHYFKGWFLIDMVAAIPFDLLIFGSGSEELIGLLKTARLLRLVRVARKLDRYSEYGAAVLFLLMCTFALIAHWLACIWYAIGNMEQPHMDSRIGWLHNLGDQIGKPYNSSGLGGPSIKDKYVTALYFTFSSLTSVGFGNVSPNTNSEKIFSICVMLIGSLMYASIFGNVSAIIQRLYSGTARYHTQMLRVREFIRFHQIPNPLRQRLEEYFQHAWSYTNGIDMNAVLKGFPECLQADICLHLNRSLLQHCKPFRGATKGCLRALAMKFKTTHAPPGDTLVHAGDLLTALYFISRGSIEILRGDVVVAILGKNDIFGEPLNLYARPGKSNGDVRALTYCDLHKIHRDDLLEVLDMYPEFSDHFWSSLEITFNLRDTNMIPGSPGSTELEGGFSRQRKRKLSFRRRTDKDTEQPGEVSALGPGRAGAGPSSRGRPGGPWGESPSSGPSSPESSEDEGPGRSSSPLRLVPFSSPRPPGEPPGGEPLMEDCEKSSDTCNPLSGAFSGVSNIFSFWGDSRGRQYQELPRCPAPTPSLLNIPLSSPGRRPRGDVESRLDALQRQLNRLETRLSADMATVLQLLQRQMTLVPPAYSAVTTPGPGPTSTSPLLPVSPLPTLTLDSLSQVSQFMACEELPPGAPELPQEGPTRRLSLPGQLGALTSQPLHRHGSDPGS

Chain of Translocator protein (Mus musculus) (P50637 whole entry, looked up): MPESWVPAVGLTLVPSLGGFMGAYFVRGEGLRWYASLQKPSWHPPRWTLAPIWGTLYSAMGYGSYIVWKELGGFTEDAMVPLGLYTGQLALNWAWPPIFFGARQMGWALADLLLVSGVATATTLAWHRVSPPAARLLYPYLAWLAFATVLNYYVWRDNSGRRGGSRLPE
Chain of CYP2D6 (P10635 whole entry): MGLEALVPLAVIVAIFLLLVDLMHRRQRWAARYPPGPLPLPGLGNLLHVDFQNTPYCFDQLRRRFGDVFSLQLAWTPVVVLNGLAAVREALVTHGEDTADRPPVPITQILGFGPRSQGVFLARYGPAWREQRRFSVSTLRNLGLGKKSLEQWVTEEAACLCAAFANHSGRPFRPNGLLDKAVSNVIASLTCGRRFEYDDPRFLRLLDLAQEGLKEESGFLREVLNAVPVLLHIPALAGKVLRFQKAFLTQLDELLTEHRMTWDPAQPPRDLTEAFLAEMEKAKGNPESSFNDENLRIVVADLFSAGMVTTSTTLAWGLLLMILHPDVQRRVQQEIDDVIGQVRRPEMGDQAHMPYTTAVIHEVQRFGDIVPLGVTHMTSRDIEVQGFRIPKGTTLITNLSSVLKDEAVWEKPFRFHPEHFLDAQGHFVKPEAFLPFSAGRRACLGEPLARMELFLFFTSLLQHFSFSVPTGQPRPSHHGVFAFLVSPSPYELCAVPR
Chain of CYP3A4 (P08684 whole entry): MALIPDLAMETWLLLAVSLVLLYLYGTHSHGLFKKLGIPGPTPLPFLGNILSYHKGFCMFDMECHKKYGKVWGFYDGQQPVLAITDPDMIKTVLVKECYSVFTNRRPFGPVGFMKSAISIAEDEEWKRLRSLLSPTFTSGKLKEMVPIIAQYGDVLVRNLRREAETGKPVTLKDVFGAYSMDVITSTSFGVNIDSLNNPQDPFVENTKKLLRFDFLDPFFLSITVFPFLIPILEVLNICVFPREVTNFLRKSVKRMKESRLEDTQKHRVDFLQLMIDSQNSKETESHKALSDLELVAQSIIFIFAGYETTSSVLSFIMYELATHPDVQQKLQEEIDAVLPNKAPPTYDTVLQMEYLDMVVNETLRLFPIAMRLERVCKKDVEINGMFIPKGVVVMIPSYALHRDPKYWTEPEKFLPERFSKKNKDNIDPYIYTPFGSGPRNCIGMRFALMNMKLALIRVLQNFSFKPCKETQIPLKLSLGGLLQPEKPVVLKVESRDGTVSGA
Chain of CYP2C9 (P11712 whole entry): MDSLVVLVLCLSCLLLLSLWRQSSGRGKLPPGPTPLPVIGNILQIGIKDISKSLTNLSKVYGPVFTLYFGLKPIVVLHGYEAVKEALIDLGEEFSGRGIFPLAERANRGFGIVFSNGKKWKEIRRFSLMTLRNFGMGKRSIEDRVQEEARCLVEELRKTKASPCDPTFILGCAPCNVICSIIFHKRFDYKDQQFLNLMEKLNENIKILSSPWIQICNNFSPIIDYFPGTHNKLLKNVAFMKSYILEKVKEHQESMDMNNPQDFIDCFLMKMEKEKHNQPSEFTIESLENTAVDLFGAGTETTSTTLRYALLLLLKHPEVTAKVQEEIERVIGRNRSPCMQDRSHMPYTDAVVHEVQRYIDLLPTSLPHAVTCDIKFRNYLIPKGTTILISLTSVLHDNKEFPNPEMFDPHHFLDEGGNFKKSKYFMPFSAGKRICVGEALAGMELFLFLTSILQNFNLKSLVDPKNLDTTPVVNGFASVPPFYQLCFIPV

By inhibition is commonly meant the change of the read-out against control, counted positive when it falls. Regarding `NC(=O)CN1CCCC1=O`, the Activity was 60% in [1], 127% in data set [3] and 32% in the data set on Mus musculus. Moreover, the inhibition in [2] is 29%; in data set [5], 129%. Also, the viability at 24 h, 5 µM in data set [4] fell in the range of 88 to 132%.
On to `O=C(NCCCN1CCCCC1)c1ccc(Cn2c(Cc3c(Cl)cccc3Cl)nc3ccccc32)cc1`, for which the Activity in data set [1] was 90%; in data set [3], 64%. For the same compound, the activity at 20 min, 10 µM at CYP1A2 came to 68.4%; at CYP2D6 it was 25.5%; at CYP2C9 it was 61.1%; at CYP2C19, 67.3%; on CYP3A4 it was 176%. In addition, the inhibition turned out to be 3% in data set [2] and 27% in data set [5]. The viability at 24 h, 5 µM in [4] was 86 to 118%.
As usually defined, the IC50 is the point on the concentration scale where inhibition reaches its midpoint. Consider `CC(=O)N(Cc1ccccc1OC(C)C)c1ccc(Cl)cc1Oc1ccccc1`, for which the IC50 against Translocator protein was determined as 0.92 nM.
Take `CCN1CCCC1CNC(=O)c1ccc(Cn2c(Cc3c(Cl)cccc3Cl)nc3ccccc32)cc1` (stereo not drawn): the Activity is 90% in data set [1] and 51% in data set [3]. In data set [6], this compound gave an IC50 of 1570 nM. In addition, the activity at 20 min, 10 µM is 63% on CYP1A2; 82.4% on CYP2D6; 50.6% on CYP2C9; 31.4% on CYP2C19; 130% on CYP3A4. Moreover, the inhibition in data set [2] was determined as 6%; in [5], 24%. For the same compound, in data set [4], the viability at 24 h, 5 µM was in the range of 62 to 122%.
As for `COc1ccc(OC)c(CN(C(C)=O)c2ccc(F)cc2Oc2ccccc2)c1`, at Translocator protein, 1.6 nM corresponded to half-maximal inhibition (IC50).
The term Ki denotes the dissociation constant of the complex between target and ligand, obtained from inhibition or displacement. At Translocator protein, `CCCCN(CCCC)C(=O)Cc1c(-c2ccc(Cl)cc2)nc2c(Cl)cc(Cl)cn12` had a Ki of 2.68 nM.
`CCCCCCN(CCCCCC)C(=O)Cc1c(-c2ccc(F)cc2)[nH]c2ccccc12` had a Ki at Translocator protein of 3.25 nM.
With `Cc1ccc(C(C)C)cc1NC(=O)Cn1c(-c2cc(Cl)ccc2Cl)nc2ccc(Cl)cc21`, the Activity in data set [1] was determined as 87%; in [3], 69%. Moreover, the activity at 20 min, 10 µM worked out at 56.3% at CYP1A2; 82.2% at CYP2D6; 29.6% at CYP2C9; 11.9% at CYP2C19; 15.4% at CYP3A4. The inhibition in data set [2] amounted to 0%; in data set [5] it was 107%. The viability at 24 h, 5 µM in data set [4] was in the range of 86 to 106%.
For `CN(C)CCCNC(=O)c1ccc(Cn2c(Cc3c(Cl)cccc3Cl)nc3ccccc32)cc1`, the Activity in data set [1] was 82%; in data set [3], 85%; with Mus musculus, 62%. In addition, the activity at 20 min, 10 µM at CYP1A2 came to 66.1%; at CYP2D6, 120%; at CYP2C9, 53.9%; on CYP2C19, 72.9%; on CYP3A4, 206%. The values for the inhibition in [2] and in data set [5] were 7% and 9%, respectively. Also, the viability at 24 h, 5 µM in [4] is 93 to 111%.
Consider `COc1ccc(OC)c(Cc2nc3ccccc3n2CC(=O)Nc2cc(C(C)(C)C)cc(C(C)(C)C)c2)c1`, for which the Activity in data set [1] was found to be 54%; in [3], 46%. Besides, the IC50 in data set [6] stood at 20 nM. Further, the activity at 20 min, 10 µM was 92.5% on CYP1A2; 56.3% at CYP2D6; 36.1% at CYP2C9; 43.9% at CYP2C19; 43.3% at CYP3A4. The inhibition in [2] is 36%; in data set [5] it was 10%. In [4], the viability at 24 h, 5 µM lay in the range of 99 to 112%.
